Laboratory results reported in the RNAGym collection of RNA variant scans (doi:10.1126/science.aae0568).
Fewer inactive variants are shown than the library holds.

B1: tRNA (parent)
chain: GUUCCGUUGGCGUAAUGGUAACGCGUCUCCCUCCUAAGGAGAAGACUGCGGGUUCGAGUCCCGUACGGAACG

Variants of: B1
Test: yeast fitness relative to wild type (ratio to wild type); higher = fitter; tRNA-Arg(CCU), competitive growth, 37 C, YPD
Summary of the method: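 Variants of the tRNA-Arg(CCU) gene, chemically synthesised with a 3% per-site mutation rate at 69 sites, were placed at the native genomic locus in Saccharomyces cerevisiae. The pooled strains were competed in YPD at 37°C for 24 hours in six parallel replicates. Gene amplicons from the start population and from each end population were read by 100-nucleotide paired-end sequencing. Darwinian fitness relative to wild type came from changes in genotype frequencies; genotypes needed ≥ 100 starting reads, and estimates < 0.5 were set to 0.5.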
G25A C46U C66U showed a yeast fitness of 0.778. For G23C C49A U59C A69G, the yeast fitness was no more than 0.5. Variant A15C C29U G68C has a yeast fitness of no more than 0.5. With G10A G63C C66U the yeast fitness was no more than 0.5. A21U A42G C62A showed a yeast fitness of no more than 0.5. G38A A42C U54C A69C gave a yeast fitness of no more than 0.5. With C5G A14U A20U G41A A57G the yeast fitness was no more than 0.5. Work on G6C A20C C66G yielded a yeast fitness of 0.957. With G6A U16A G63A the yeast fitness was 0.569. G6A G18C A37C C60G A65G showed a yeast fitness of no more than 0.5. Work on C29A C31U yielded a yeast fitness of 0.713. For A15C A20U C31G C62A, the yeast fitness was no more than 0.5. For A21G C29U G38C, the yeast fitness was 0.814. C11A G48A U54A gave a yeast fitness of 0.584. Variant C5A C24U A37G A40G A42U C49U has a yeast fitness of no more than 0.5. In the case of U2G C11G C66U, the yeast fitness is reported as no more than 0.5. Variant C24G A45C C46G C60G A69U has a yeast fitness of no more than 0.5. Variant G9A C27G U35A has a yeast fitness of no more than 0.5. C11G C24G C27A U28C A65U gave a yeast fitness of 0.533. Work on U2G G10C A45U C46U U47C U64C yielded a yeast fitness of no more than 0.5. For C22U C29U A40C, the yeast fitness was 0.667. With U3A U26G the yeast fitness was 0.781. Work on C24G C55G C62U yielded a yeast fitness of no more than 0.5. C46G G51A G52A gave a yeast fitness of 0.566. A20U C29U A42G C49G C55A showed a yeast fitness of no more than 0.5. Variant C5A G58C C60A A70C has a yeast fitness of no more than 0.5. For G6A A14U A20C U28C C46U G58A, the yeast fitness was no more than 0.5. In the case of G10A A15U A36U, the yeast fitness is reported as no more than 0.5. Variant A15U U16C A40U U59A A70C has a yeast fitness of no more than 0.5. For A14U C29A C49A A69U, the yeast fitness was no more than 0.5. For U7A G10A A37G G41C A42U C46A C61G, the yeast fitness was 0.738. Work on U26A C31G A37G G63A yielded a yeast fitness of no more than 0.5. In the case of C22G G41A A43C G51C C66U G67U, the yeast fitness is reported as no more than 0.5. For U3A G10C G17C A37C G50C, the yeast fitness was no more than 0.5. U7A G18A C29G A37G C60A C62G showed a yeast fitness of no more than 0.5. Work on U19G C22G C34U C49U yielded a yeast fitness of no more than 0.5. C33A U54A gave a yeast fitness of no more than 0.5. C31U G48A C55U G63C showed a yeast fitness of 0.595. U16A A21C C30G A36G G51C G52A gave a yeast fitness of no more than 0.5. Work on A36G G38C U59A yielded a yeast fitness of no more than 0.5. Variant U7A C27A C66U has a yeast fitness of no more than 0.5. With U2G A21U A36U A45U A65U A70U the yeast fitness was no more than 0.5. In the case of A15C C22A C31A G38C G58C, the yeast fitness is reported as 0.542. A40U U59A showed a yeast fitness of 0.678. With A14G C33G A70U the yeast fitness was 0.545. Work on U2C G52C U59G yielded a yeast fitness of no more than 0.5. Variant U35G C46U C62U has a yeast fitness of 0.579. Work on A21G C46U C66U yielded a yeast fitness of 0.742. For G18A A36C, the yeast fitness was 0.503. G9C A20G U35C A36G showed a yeast fitness of no more than 0.5. G48C G68U showed a yeast fitness of 0.771. With U16G A36G A65G the yeast fitness was no more than 0.5. In the case of G25A C27G C33G G39A C46U C61U A69U, the yeast fitness is reported as no more than 0.5. Work on C5G G10A C30U A42C A70G yielded a yeast fitness of no more than 0.5. U8C A45C showed a yeast fitness of 0.802. C4U U7A G39C gave a yeast fitness of no more than 0.5. With A42C G48C A70U the yeast fitness was 0.666. Variant C33A C62U G67A has a yeast fitness of no more than 0.5. In the case of A36G C49U, the yeast fitness is reported as 1.02. Variant U8C G63C has a yeast fitness of 0.778. Work on U13A C55U A65C yielded a yeast fitness of 0.596. With C11U A15G C24G C27G C31U G41C C49U the yeast fitness was no more than 0.5. Variant U2A C31G C61G has a yeast fitness of no more than 0.5. Work on U26C U59C yielded a yeast fitness of 0.793. For A15U A36C A40U G58C G67C, the yeast fitness was no more than 0.5. For C27U G38A U59G U64C A65U, the yeast fitness was no more than 0.5. In the case of C27A C66G A70C, the yeast fitness is reported as no more than 0.5. Work on C4G A36G G38A A40U yielded a yeast fitness of no more than 0.5. Work on U26G C46A yielded a yeast fitness of 0.949. In the case of C5G C31U, the yeast fitness is reported as 0.867. C11A A15U A20C showed a yeast fitness of no more than 0.5. For A14U A42U, the yeast fitness was 0.652. C5G C29U G39A G58C A69U showed a yeast fitness of no more than 0.5. Variant U3A G58A has a yeast fitness of 1.01. Work on C5U U35G U47A G48A yielded a yeast fitness of no more than 0.5. Work on C5U U35G A45U A57C yielded a yeast fitness of no more than 0.5. For C4U G10A C11G A20G C27G A65G, the yeast fitness was no more than 0.5. For C4U A15U U28C A57G C61G, the yeast fitness was no more than 0.5. Work on C4U C11A A37C C66A yielded a yeast fitness of 0.535. For A42C A45C G48A A65G, the yeast fitness was 0.671. For U8A C34G A65U C66A, the yeast fitness was no more than 0.5. For C31A G52C A65U, the yeast fitness was no more than 0.5. Variant C29U C66G A70C has a yeast fitness of no more than 0.5. Work on G25C A36G G48A yielded a yeast fitness of 0.571. G6C C11G A15C G25C C27G C30G G38C A70G showed a yeast fitness of no more than 0.5. A42G U47C C62A C66U gave a yeast fitness of no more than 0.5. U2A A20U A45C gave a yeast fitness of 0.728. C27U G38C A40C A42C showed a yeast fitness of no more than 0.5. In the case of A37C C46U U59A, the yeast fitness is reported as no more than 0.5. In the case of U8C C31U A45C U47C, the yeast fitness is reported as no more than 0.5. In the case of C33G A70U, the yeast fitness is reported as 0.714. With C5U C24U A36G the yeast fitness was 0.791. In the case of U7C G9A U13C A21U G38C C46A, the yeast fitness is reported as no more than 0.5. Work on C5G C24G A40U yielded a yeast fitness of 0.57. With C31U G44A the yeast fitness was 1.02. Work on C4G C24G G25A U35A G51C yielded a yeast fitness of no more than 0.5. In the case of A14U C34G A37C A57C, the yeast fitness is reported as no more than 0.5. For A14G C22A C27G A42U, the yeast fitness was no more than 0.5. For C11U A20G G23C C31U C46G A70U, the yeast fitness was no more than 0.5. U8C C61A showed a yeast fitness of 0.763. Work on A40C U47C yielded a yeast fitness of 0.904. Variant U7G G39A C55U G68C has a yeast fitness of 0.594. Variant A14U A20C A37C C49G has a yeast fitness of no more than 0.5. With C24U U28G G48A the yeast fitness was no more than 0.5. For C5A C22U G39A A45C, the yeast fitness was no more than 0.5. With U2G C33A G39C the yeast fitness was no more than 0.5. Variant C55U U64A C66A has a yeast fitness of no more than 0.5. Variant A42G C46G has a yeast fitness of 0.886. In the case of C5A A15C G39C, the yeast fitness is reported as no more than 0.5. C22U C27U U54G gave a yeast fitness of no more than 0.5. A40G C62U A65C C66A showed a yeast fitness of no more than 0.5. C11U G18A G48A G67C gave a yeast fitness of no more than 0.5. U3A A65C A70U gave a yeast fitness of 0.66. C4U C60G G63A showed a yeast fitness of 0.706. For C49A C55U, the yeast fitness was 0.606. Variant C5A G10C G12A G23A has a yeast fitness of no more than 0.5. In the case of U3A C4G U8A C34U, the yeast fitness is reported as no more than 0.5. Variant A42C C62A has a yeast fitness of 0.719. With C30U A36G G44A C66U the yeast fitness was no more than 0.5. For G10C U35G A43C U47C C55U A69C, the yeast fitness was 0.574. Work on U7A A14U A15C U32C C46U G51C yielded a yeast fitness of no more than 0.5. C22G C29G G41C gave a yeast fitness of no more than 0.5. U16C U59A gave a yeast fitness of 0.852. C5U C24U G41C A70C showed a yeast fitness of no more than 0.5. In the case of C4A G23A U28A, the yeast fitness is reported as no more than 0.5. C11A C27G C33U G56A C61G showed a yeast fitness of no more than 0.5. In the case of A42C U54C, the yeast fitness is reported as 0.796. With C4U U8C G17C C49A the yeast fitness was no more than 0.5. In the case of U2G C11A C24A U26A G44C G68A, the yeast fitness is reported as no more than 0.5. In the case of C5G U13A C22G C29G A40U U54C C61G G67A, the yeast fitness is reported as no more than 0.5. With C11U U64A the yeast fitness was 0.71. C11U C27U C31A A42G C49G G51A G68C gave a yeast fitness of no more than 0.5. With C11A C31A U32C G44C A65G the yeast fitness was no more than 0.5. Variant U7C A15G G18C has a yeast fitness of no more than 0.5. Work on C33G A57G C61G A65G C66U yielded a yeast fitness of no more than 0.5. In the case of G6A A43G A65U, the yeast fitness is reported as 0.604. In the case of A20C A70G, the yeast fitness is reported as 0.925. C4G U19G A43U gave a yeast fitness of no more than 0.5. Variant C5G A14C U16A C30U G38C G41C C46G has a yeast fitness of no more than 0.5. Variant U2C C5G has a yeast fitness of 0.738. G10A C27U C34G A37U G41C G48A showed a yeast fitness of 0.573. C5G G17A U26C showed a yeast fitness of no more than 0.5. A57U A69G gave a yeast fitness of 0.665. Work on U3G A43U C62U yielded a yeast fitness of 0.727. For U7G C31U C33G A42U, the yeast fitness was 0.563. For U13C C46G, the yeast fitness was 0.97. U8C U26A C27A gave a yeast fitness of no more than 0.5. For A40U G58C, the yeast fitness was 0.945. C49G G50C C62U gave a yeast fitness of 0.539. For G38C A40C G51C C62U A69U, the yeast fitness was no more than 0.5. With G9A C34A G58A the yeast fitness was 0.667. Variant U2C A45U C62U G63C has a yeast fitness of no more than 0.5. For U7G C24U A45G, the yeast fitness was 0.601. G12C U19G A20C A21C C31U C61A showed a yeast fitness of no more than 0.5. Variant C55A A65C has a yeast fitness of 0.603. Variant C30A G50C C66U has a yeast fitness of no more than 0.5. In the case of C24G A70G, the yeast fitness is reported as 0.564. For A57U A70U, the yeast fitness was 0.69. For A37G G58C, the yeast fitness was 0.719. With C4A G17A G41A U54A A57C the yeast fitness was no more than 0.5. In the case of G25U U64G, the yeast fitness is reported as 0.788. In the case of G25A A40U G58C, the yeast fitness is reported as 0.973. Variant A15G A20C C60U has a yeast fitness of no more than 0.5. G9C U53C showed a yeast fitness of 0.59. A15U A57G gave a yeast fitness of 0.927. U2A U28G G67A gave a yeast fitness of no more than 0.5. For C4G U7G A36C, the yeast fitness was no more than 0.5.
